# C-LANA FP: inhibitors of KSHV C-LANA binding to DNA, primary screen, biochemical, fluorescence polarization, FAM-LBS DNA, MBP-C-LANA, single point | Kaposi's sarcoma herpesvirus LANA C-terminal domain (residues 932-1162) DNA binding | inhibition, % at 9 µM | actives 0.078% (n = 340,000);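 active = highest replicate inhibition at or above 60% at 9 µM, even if other replicates fall short; inactive = all replicates below 60% inhibition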;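 note: 0% = neutral control wells and 100% = 4 µM acridine orange control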
# Keap1-Nrf2 PPI: Keap1-Nrf2 protein-protein interaction inhibitors, primary screen, biochemical, fluorescence polarization, single point; Kelch-like ECH-associated protein 1 (Homo sapiens), Q14145; Keap1 Kelch-Nrf2 peptide fluorescence polarization, 1536-well; inhibition, % at 9.4 µM; actives 0.15% (n = 340,000); in the data active = inhibition above about 12%;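 note: human Keap1 Kelch domain with fluorescein labeled Nrf2 9mer peptide probe; 0% = neutral control wells and 100% = peptide positive control; higher means more block of Keap1 binding to Nrf2 peptide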
# Target sequence (Q14145 whole entry, looked up, the tested form may be a part): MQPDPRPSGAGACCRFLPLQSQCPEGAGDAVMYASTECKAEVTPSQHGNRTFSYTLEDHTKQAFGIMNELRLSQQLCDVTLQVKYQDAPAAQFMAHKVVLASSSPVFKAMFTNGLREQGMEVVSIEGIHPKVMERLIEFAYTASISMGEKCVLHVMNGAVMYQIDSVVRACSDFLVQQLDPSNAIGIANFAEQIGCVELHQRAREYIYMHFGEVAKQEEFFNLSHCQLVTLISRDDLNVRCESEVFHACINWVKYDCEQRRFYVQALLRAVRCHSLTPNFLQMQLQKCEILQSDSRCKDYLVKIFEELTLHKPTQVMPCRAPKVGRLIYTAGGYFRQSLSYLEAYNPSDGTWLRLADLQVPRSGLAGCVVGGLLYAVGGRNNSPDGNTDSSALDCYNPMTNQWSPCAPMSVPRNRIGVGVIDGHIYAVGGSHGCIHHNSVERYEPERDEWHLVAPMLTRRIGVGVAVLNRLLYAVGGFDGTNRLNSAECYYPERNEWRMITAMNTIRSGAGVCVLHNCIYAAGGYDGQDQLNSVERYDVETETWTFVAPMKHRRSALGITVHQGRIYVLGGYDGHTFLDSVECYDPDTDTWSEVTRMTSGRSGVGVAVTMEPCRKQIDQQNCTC
# CAL PDZ FP-1: untagged CAL PDZ binding inhibitors, primary screen, biochemical, fluorescence polarization, HTS | Golgi-associated PDZ and coiled-coil motif-containing protein (Homo sapiens), Q9HD26 | purified CAL PDZ, TMR-peptide fluorescence polarization, 1 h | inhibition, % at 24.9 µM | actives 0.92% (n = 300,000);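 active = mean inhibition of at least 30% with at least half of replicates also reaching 30%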;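 note: 0% = DMSO neutral control and 100% = excess unlabeled competitor peptide PRC23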
# miR122 inh: miR-122 Renilla sensor signal increase in Huh7, primary screen, miR-122 inhibitor project, cell-based, single point, plate reader. Huh7 miR-122 Renilla luciferase sensor, 48 h; neutral wells = 0, positive control = 100. activation (reporter increase), % at 12.5 µM. actives 0.3% (n = 340,000). AID 602342, 2012;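 active = mean replicate activation score at least 90 and every replicate individually at or above 90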;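 note: higher luciferase means less miR-122 activity so hits act as miR-122 inhibitors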
# CAL PDZ FP-2: CAL PDZ peptide-binding inhibitors, primary screen, biochemical, fluorescence polarization, Cer-tagged CAL PDZ, HTS. Golgi-associated PDZ and coiled-coil motif-containing protein (Homo sapiens), Q9HD26. actives 0.02% (n = 330,000). inhibition, % at 20 µM. AID 504414, 2011. purified CAL PDZ, TMR-peptide fluorescence polarization, 1 h;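 active = highest replicate inhibition of at least 40%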;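 note: plate controls were DMSO neutral control wells for no effect and unlabeled competitor peptide control wells for full effect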
#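 material = purified tagged CAL PDZ domain construct (CerCALP) | buffer or medium = sodium phosphate/NaCl buffer pH 7.4 with TCEP, IgG, Thesit | reagent = TMR-labelled reporter peptide T*-PRC34 bound in PDZ groove | incubation = 1 h room-temperature incubation prior to read | measured by = fluorescence polarization (mP) | evaluation = percent inhibition from loss of millipolarization | control set = unlabelled peptide and DMSO controls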
# An asterisk follows results filed as active; x = no result given; + = active, no number; ! = a repeat was not active; [ ] = dose if it differs, or a comment. A selection: hits, their analogues and other compounds. The true share with any hit is near 1.1%.
SMILES,C-LANA FP,Keap1-Nrf2 PPI,CAL PDZ FP-1,miR122 inh,CAL PDZ FP-2
O=C(C[C@H]1CC[C@H]2[C@@H](COC[C@H](O)CN2Cc2cccc(-c3ccncc3)c2)O1)N1CCCCC1,x,x,x,-2.2[16.7 µM],x
CC(=O)Nc1ccc(NS(=O)(=O)c2ccc3ccccc3c2)cc1,-0.9,-3.1,-0.8,105.5*,-1.0
Cc1cccc(-c2ccc([C@H]3[C@H](CO)N4CCCCN(Cc5cccnc5)C[C@@H]34)cc2)c1,x,x,x,4.3[16.7 µM],x
CC(C)NC(=O)Nc1ccc2c(c1)CC(=O)N([C@H](C)CO)C[C@@H](C)[C@@H](CN(C)Cc1ccc(Oc3ccccc3)cc1)O2,x,x,x,96.6*[16.7 µM],x
O=S(=O)(c1cccc(F)c1)N1CC[C@@H]2[C@H](CO)Nc3ccc(C#Cc4cccc(F)c4)cc3[C@@H]21,x,x,x,-8.2[16.7 µM],x
Cc1ccc2cc(CN(CCCO)S(=O)(=O)c3ccccc3F)c(=O)[nH]c2c1C,-1.0,-4.6,-3.3,-0.3,-2.4
COc1cc(NC(=O)c2ccc3c(SCC(=O)O)c4c(nc3c2)CCC4)cc(OC)c1OC,2.3,3.1,-3.9,6.9,-3.9
CC(=O)Nc1ccc(C(=O)CN2C(=O)NC3(CCOc4ccccc43)C2=O)c(F)c1 (configuration not stated),-0.5,-2.2,39.6*,x,-1.0
CN1CC=C2C(C#N)=C(N)C(C#N)(C#N)[C@H](c3cccc(Cl)c3)C2C1 (some centres not stated),28.0,4.2,-3.0,4.6,-0.2
COc1ccc(CC(=O)Nc2ccc(S(=O)(=O)Nc3cc(C)on3)cc2)cc1,1.1,-0.7,48.9*,3.6,-1.2
Cc1ccccc1NS(=O)(=O)c1cccc(-c2nnc(-c3ccccc3)o2)c1,-1.9,-3.1,-0.5,5.4,-1.1
O=C(Nc1ccc(S(=O)(=O)NCCc2ccccc2)cc1)c1ccc(Br)o1,1.4,-2.1,-0.9,200.9*,-3.2
CCN(CC)CCCNC(=O)c1cn(CC(C)C)c(=O)c2c1c1ccccc1n2C,0.3,-2.3,49.5*,-1.9,-1.2
COc1ccc(NS(=O)(=O)c2cc(NC(=O)c3cnccn3)ccc2OC)cc1Br,-0.4,-3.8,70.7*,32.5,-1.4
C[C@@H]1CN([C@H](C)CO)C(=O)c2cccc(NS(=O)(=O)c3ccc(Cl)cc3)c2O[C@H]1CN(C)C,x,x,x,24.3[16.7 µM],x
C[C@@H]1CN([C@@H](C)CO)C(=O)c2cc(NC(=O)CCC(F)(F)F)ccc2O[C@@H](C)CCCCO[C@H]1CN(C)C(=O)CCC(F)(F)F,x,x,x,5.5[16.7 µM],x
Cc1cc(C(=O)OCC(=O)NCCN2C(=O)CSC2=O)ccc1[N+](=O)[O-],1.2,1.9,89.8*,x,0.2
CC(C)(C)c1ccc(S(=O)(=O)Nc2ccc(C(O)(C(F)(F)F)C(F)(F)F)cc2)cc1,x,x,x,102.5*,x
C[C@H](CO)N1C[C@H](C)[C@H](CN(C)S(C)(=O)=O)Oc2cc(C#CC3CC3)ccc2S1(=O)=O,x,x,x,21.7[16.7 µM],x
O=C(NC(=S)Nc1ccccc1)c1cncc(C#Cc2ccccc2)c1,-0.1,0.1,45.4*,x,0.3
Cc1ccc2c(CN3CCCc4ccccc43)cc(=O)oc2c1C,1.5,0.3,49.0*,147.4*,x
C[C@@H]1CN([C@H](C)CO)C(=O)c2cccc(NC(=O)Nc3ccc4c(c3)OCO4)c2O[C@@H]1CN(C)C(=O)Nc1ccccc1,x,x,x,28.1[16.7 µM],x
C[C@H](NC(=O)[C@@H]1[C@@H](CO)[C@@H]2Cn3c(cccc3=O)[C@@H]2N1CC1CC1)c1ccccc1,x,x,x,1.7[16.7 µM],x
CCOC(=O)/C=C1\SCC(=O)N1Cc1nnc(-c2ccccc2Br)o1,1.6,-1.7,59.8*,0.0,-1.9
CC(C)CNC(=O)NC(=O)COC(=O)COc1ccc(Cl)cc1Cl,0.6,-1.2,45.0*,-0.9,-0.7
SMILES,C-LANA FP,Keap1-Nrf2 PPI,CAL PDZ FP-1,miR122 inh,CAL PDZ FP-2
COc1ccc(CCN2C(=O)C(Oc3ccccc3C)C2c2ccc3c(c2)OCO3)cc1 (configuration not stated),-0.5,0.0,-2.8,13.9,-1.2
COc1ccc(NS(=O)(=O)c2ccc(/C=C/C(=O)O)cc2)cc1S(=O)(=O)N1CCOCC1,-0.5,-2.5,43.7*,2.2,0.0
CN1c2ccc(-c3ccccc3)cc2[C@H]2[C@H](CCN2C(=O)CN2CCOCC2)[C@H]1CO,x,x,x,-0.7[16.7 µM],x
CN(C)c1ncc(S(=O)(=O)c2ccccc2)c(N)n1,0.1,2.2,-1.2,-5.3,0.1
COCCn1c(SCc2ccc(F)cc2)nc2ccccc2c1=O,0.2,-3.4,+,x,-0.3
CC(C)NC(=O)N(C)C[C@@H]1OCCCC[C@@H](C)Oc2ccc(NC(=O)NC3CCCCC3)cc2C(=O)N([C@H](C)CO)C[C@@H]1C,x,x,x,1.5[16.7 µM],x
Cc1ccc(-c2ccc3c(c2)O[C@@H](CN(C)S(C)(=O)=O)[C@@H](C)CN([C@H](C)CO)S3(=O)=O)cc1,x,x,x,0.7[16.7 µM],x
O=C(N/N=C/c1ccoc1)c1ccccc1Br,1.4,-2.7,39.0*,-2.4,9.6
CCCc1cc(=O)oc2c(CN3CCN(C)CC3)c(O)c(Cl)cc12,-0.6,-0.1,30.6*,-12.5,-1.2
Fc1cccc(Cn2cc(C(=S)N3CCOCC3)c3ccccc32)c1,-0.3,-2.3,2.2,176.0*,-2.0
O=S(=O)(Nc1ccc(C(O)(C(F)(F)F)C(F)(F)F)cc1)c1cccc2ccccc12,x,x,x,101.6*,x
CCN(CCn1cccn1)C(=O)c1cc(COc2ccccc2SC)on1,0.7,4.4,-4.2,-5.0,-1.3
COc1ccc(S(=O)(=O)N2N=C(C)Oc3ccccc3C2=O)cc1,1.0,-5.8,-5.5,123.2*,-3.5
O=C(O)c1cn[nH]c1-c1cccc([N+](=O)[O-])c1,11.2,-0.1,61.3*,x,-5.4
COCC#Cc1ccc2c(c1)O[C@H](CN(C)C(=O)CN(C)C)[C@H](C)CN([C@@H](C)CO)S2(=O)=O,x,x,x,-15.1[16.7 µM],x
CC(C)(C)c1ccc(C(=O)NCCC(=O)NNC(=O)COc2ccc(F)cc2)cc1,1.0,-1.6,33.0*,-4.9,0.2
COc1cc(NS(=O)(=O)c2ccc(-n3cccn3)cc2)cc(OC)c1,x,x,x,95.2*,x
O=C(CCc1ccccc1F)N1CCN(c2ccc(C(F)(F)F)cn2)CC1,-1.5,0.0,45.3*,x,-0.6
O=C(O)CSc1nc2c(c(C(F)(F)F)n1)CCCC2,0.5,-3.5,78.0*!,18.0,0.3
Cc1ccc(S(=O)(=O)Nc2cccc3c2O[C@@H](CN(C)Cc2ccc(Cl)c(Cl)c2)[C@H](C)CN([C@H](C)CO)C3=O)cc1,x,x,x,110.4*[16.7 µM],x
